Results as given in ChEMBL document CHEMBL3393022, “Ligand-induced conformational change of Plasmodium falciparum AMA1 detected using 19F NMR” (J Med Chem, 2014).
Activity calls are given as the source filed them. The calls are words filed in the database; no cut-off is given here. Residues, ends and D or L forms follow the SMILES beside them.

Legend:
[1] = biological target: T1, Apical membrane antigen 1 (Plasmodium falciparum (isolate 3D7)) (UniProt Q7KQK5); assay: Binding affinity to Plasmodium falciparum 3D7 5F-Trp-tagged AMA1 F367W mutant assessed as decrease in the W367 line width at 1 and 3 mM by 19F-NMR spectroscopy in presence of R1/RON2L
T1 sequence (whole entry): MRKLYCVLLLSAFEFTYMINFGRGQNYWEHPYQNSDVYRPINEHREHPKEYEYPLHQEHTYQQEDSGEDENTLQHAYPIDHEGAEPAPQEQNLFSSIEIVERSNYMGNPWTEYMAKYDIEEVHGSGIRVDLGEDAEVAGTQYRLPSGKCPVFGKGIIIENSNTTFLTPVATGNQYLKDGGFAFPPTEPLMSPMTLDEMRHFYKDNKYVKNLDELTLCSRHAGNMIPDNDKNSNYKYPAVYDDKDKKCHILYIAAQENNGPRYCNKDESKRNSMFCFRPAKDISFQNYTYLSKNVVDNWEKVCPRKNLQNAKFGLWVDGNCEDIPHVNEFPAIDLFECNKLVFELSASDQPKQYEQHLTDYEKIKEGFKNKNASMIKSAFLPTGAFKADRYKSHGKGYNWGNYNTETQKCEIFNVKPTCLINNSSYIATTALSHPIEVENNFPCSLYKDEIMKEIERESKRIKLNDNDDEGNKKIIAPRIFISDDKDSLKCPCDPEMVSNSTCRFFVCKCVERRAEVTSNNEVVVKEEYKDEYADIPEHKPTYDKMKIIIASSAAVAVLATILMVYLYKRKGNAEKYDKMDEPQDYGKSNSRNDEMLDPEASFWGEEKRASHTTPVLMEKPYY
Outline: (§1)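 5F-Trp-labelled 3D7 PfAMA1(108–434) F367W from E. coli BL21(DE3), induced with 1 mM IPTG for 3 h after glyphosate/Phe/Tyr/5F-Trp, refolded and purified into 20 mM phosphate pH 7.4. Small-molecule ligands were added from 100 mM stocks in H2O, ethanol or DMSO to 1 and 3 mM. 19F spectra: 2K scans, 8K complex points, 150 ppm sweep width, under 40 min, compared with free protein.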

[2] = biological target: T1, Apical membrane antigen 1 (Plasmodium falciparum (isolate 3D7)); assay: Binding affinity to Plasmodium falciparum 3D7 5F-Trp-tagged AMA1 assessed as downfield shifts of W110 peak by 19F-NMR spectroscopy in presence of R1/RON2L
[3] = biological target: T2, Apical membrane antigen 1 (Plasmodium falciparum (isolate 3D7), UniProt Q7KQK5); assay: Binding affinity to Plasmodium falciparum 3D7 AMA1 (108 to 434) expressed in Escherichia coli BL21(DE3) by SPR analysis
T2 sequence (Q7KQK5 whole entry): T1 sequence (whole entry)
Outline: (§2)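 SPR at 25 °C in PBS–0.1% Tween, flow 30 μL/min, with AMA1 immobilised on a GLC chip. Peptides were injected for 8 min at 50–3.125 nM, with 800 s dissociation. A lane without AMA1 and buffer or DMSO signals were subtracted. Regeneration used 0.85% phosphoric acid.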

[4] = biological target: T1, Apical membrane antigen 1 (Plasmodium falciparum (isolate 3D7)); assay: Binding affinity to Plasmodium falciparum 3D7 5F-Trp-tagged AMA1 F367W mutant at 1 and 3 mM by 19F-NMR spectroscopy in presence of R1/RON2L; outline: as §1
[5] = biological target: Apical membrane antigen 1 (Plasmodium falciparum (isolate 3D7), UniProt Q7KQK5); assay: Binding affinity to Plasmodium falciparum 3D7 AMA1 373W insertion mutant expressed in Escherichia coli BL21(DE3) by SPR analysis; outline: as §2
[6] = biological target: Apical membrane antigen 1 (Plasmodium falciparum (isolate 3D7), UniProt Q7KQK5, F367W); assay: Binding affinity to Plasmodium falciparum 3D7 AMA1 F367W mutant expressed in Escherichia coli BL21(DE3) at 1 and 3 mM by SPR analysis

| Molecule | Activity [1] | Activity [2] | Kd [3] | Activity [4] | Kd [5] | Kd [6] |
| --- | --- | --- | --- | --- | --- | --- |
| Cc1nc(N)sc1-c1ccc(N)cc1 | Dose-dependent effect | Dose-dependent effect | – | – | – | – |
| CC[C@H](C)[C@H](NC(=O)[C@H](CCC(N)=O)NC(=O)[C@H](CCC(N)=O)NC(=O)[C@@H]1CCCN1C(=O)[C@@H]1CCCN1C(=O)[C@H](CO)NC(=O)[C@H](CCSC)NC(=O)[C@H](CCCNC(=N)N)NC(=O)[C@@H](NC(=O)[C@@H](NC(=O)[C@H](Cc1ccccc1)NC(=O)[C@@H](N)CS)[C@@H](C)O)[C@@H](C)O)C(=O)N[C@@H](CS)C(=O)O (H-CFTTRMSPPQQIC-OH) | – | Active | 40 µM | – | – | – |
| Nc1cc(N)cc(-c2nc3ccccc3[nH]2)c1 | inactive | Active | – | Active | – | – |
| Nc1ccc2nc(N3CCCCC3)[nH]c2c1 | inactive | Dose-dependent effect | – | Active | – | – |
| H-VFAEFLPLFSKFGSRMHILK-OH | – | Active | 0.023 µM | – | 0.05 µM | 0.02 µM |
